The text below walks through data of ChEMBL document CHEMBL1150432 (J Med Chem, 2008).

pIC50, pKi: −log10 of the molar value.

In assay [1] the target is 5-hydroxytryptamine receptor 1B (Homo sapiens, UniProt P28222). The experiment in a line: Displacement of [3H]5-hydroxytryptamine from human cloned 5HT1B receptor expressed in CHOK1 cells by liquid scintillation counting. In kind it is cell-based, CHO-K1. On the technique in general: Loss of bound radioactivity is the signal in a displacement assay; it reports binding, not function.

The target of assay [2] is 5-hydroxytryptamine receptor 1D (Homo sapiens, UniProt P28221). The experiment in a line: Displacement of [3H]5-hydroxytryptamine from human cloned 5HT1D receptor expressed in CHOK1 cells by liquid scintillation counting. The assay is classed as cell-based, CHO-K1. Summed up: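 Membranes from CHO-K1 cells expressing cloned human 5-HT1D were purchased. Stopped by filtration over GF/B filters and counted by liquid scintillation. Ki derived from IC50 by Cheng-Prusoff. Each value is the mean of more than two runs done in duplicate or triplicate.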

A short description of assay [3]: Displacement of [3H]5-hydroxytryptamine from rhesus monkey cloned 5HT1F receptor expressed in African green monkey COS7 cells by liquid scintillation counting. In kind it is cell-based, Macaca mulatta. The note with it: cos-7. Summed up:
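Rhesus monkey 5-HT1F cloned by PCR into pcDNA3.1 and transiently transfected into COS-7 cells. Membranes prepared by homogenization in 50 mM Tris-HCl, 5 mM EDTA, pH 7.4. Filtered over GF/B and counted by liquid scintillation. Ki calculated via Cheng-Prusoff. Mean of more than two runs in duplicate or triplicate.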

The target of assay [4] is 5-hydroxytryptamine receptor 1B (Oryctolagus cuniculus) (UniProt P49144). The experiment in a line: Agonist activity at rabbit 5HT1B receptor assessed as induction of saphenous vein contraction at 30 uM after 5 mins. The assay is classed as functional, tissue-based.
The target is the same in assay [5]. As to the kind of experiment: Antagonist activity at rabbit 5HT1B receptor assessed as inhibition of sumatriptan-induced saphenous vein contraction at 30 uM. The assay is classed as functional, tissue-based. On the set-up: scale not given: the % may be the effect or the level left.
For assay [6], the target named is T1, 5-hydroxytryptamine receptor 1A (Homo sapiens, UniProt P08908).
T1 sequence (P08908 whole entry): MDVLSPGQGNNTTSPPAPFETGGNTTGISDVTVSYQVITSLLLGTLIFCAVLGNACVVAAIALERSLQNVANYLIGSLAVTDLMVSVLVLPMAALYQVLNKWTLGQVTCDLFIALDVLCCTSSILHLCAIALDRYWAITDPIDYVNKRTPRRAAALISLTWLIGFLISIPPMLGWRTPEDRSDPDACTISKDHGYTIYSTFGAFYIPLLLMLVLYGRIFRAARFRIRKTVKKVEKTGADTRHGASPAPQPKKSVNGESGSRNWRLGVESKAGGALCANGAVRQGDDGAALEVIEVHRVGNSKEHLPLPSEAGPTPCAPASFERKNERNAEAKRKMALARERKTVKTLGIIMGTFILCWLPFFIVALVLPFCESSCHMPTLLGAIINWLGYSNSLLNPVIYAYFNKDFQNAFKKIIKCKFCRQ
As to the kind of experiment: Binding affinity to 5HT1A receptor.

Assay [7] can be described thus: Displacement of [3H]5-hydroxytryptamine from human cloned 5HT1D receptor expressed in CHOK1 cells by liquid scintillation counting. The settings on record: cho-k1.

Sequence of 5-hydroxytryptamine receptor 1B (P28222 whole entry): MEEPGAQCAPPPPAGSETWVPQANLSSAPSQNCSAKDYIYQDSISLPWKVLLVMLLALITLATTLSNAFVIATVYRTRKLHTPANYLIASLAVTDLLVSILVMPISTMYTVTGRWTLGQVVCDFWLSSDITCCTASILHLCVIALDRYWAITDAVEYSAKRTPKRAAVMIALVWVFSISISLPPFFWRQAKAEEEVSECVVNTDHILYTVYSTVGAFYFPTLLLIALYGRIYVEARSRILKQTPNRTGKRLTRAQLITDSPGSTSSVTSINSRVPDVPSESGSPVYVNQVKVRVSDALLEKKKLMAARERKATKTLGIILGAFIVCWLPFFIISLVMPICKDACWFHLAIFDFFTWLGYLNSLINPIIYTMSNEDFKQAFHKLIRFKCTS
Sequence of 5-hydroxytryptamine receptor 1D (P28221 whole entry): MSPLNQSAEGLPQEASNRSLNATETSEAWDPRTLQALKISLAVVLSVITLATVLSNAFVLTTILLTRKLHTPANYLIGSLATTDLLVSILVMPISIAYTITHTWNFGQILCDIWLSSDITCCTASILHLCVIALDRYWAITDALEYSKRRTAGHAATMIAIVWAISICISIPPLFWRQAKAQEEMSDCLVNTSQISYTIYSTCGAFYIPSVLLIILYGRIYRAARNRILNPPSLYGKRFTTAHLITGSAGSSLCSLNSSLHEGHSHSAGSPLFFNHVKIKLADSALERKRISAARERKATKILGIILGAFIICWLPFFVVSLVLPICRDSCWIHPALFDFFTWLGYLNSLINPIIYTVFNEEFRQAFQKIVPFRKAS
Sequence of 5-hydroxytryptamine receptor 1B (Oryctolagus cuniculus) (P49144 whole entry): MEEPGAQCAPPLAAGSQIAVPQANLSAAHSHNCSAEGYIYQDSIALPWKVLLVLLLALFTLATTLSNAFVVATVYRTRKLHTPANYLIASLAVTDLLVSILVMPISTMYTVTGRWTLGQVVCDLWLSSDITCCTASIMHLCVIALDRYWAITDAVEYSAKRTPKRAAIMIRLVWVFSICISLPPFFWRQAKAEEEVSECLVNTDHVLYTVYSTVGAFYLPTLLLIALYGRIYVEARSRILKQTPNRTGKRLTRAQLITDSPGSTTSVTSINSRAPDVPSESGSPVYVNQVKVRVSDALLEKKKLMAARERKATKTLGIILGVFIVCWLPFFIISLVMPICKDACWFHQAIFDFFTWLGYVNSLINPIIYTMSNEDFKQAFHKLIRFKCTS

As a reminder, the pKi is the negative decadic logarithm of the Ki, by convention in mol/L. With `O=C(Nc1ccc2[nH]cc(C3CCN(CCCN4CCC(c5c[nH]c6ccc(NC(=O)c7ccc(F)cc7)cc56)CC4)CC3)c2c1)c1ccc(F)cc1`, the negative-log Ki (pKi) in assay [1] was less than 5.00; in assay [2], 7.10; in assay [3], less than 5.00.

As to `CN1CCC(c2c[nH]c3ccc(NC(=O)CCCCCCCCCCCCCC(=O)Nc4ccc5[nH]cc(C6CCN(C)CC6)c5c4)cc23)CC1`, the negative-log Ki (pKi) in assay [1] was 9.24; in assay [2] it was 8.64; in assay [3], less than 5.00.

`O=C(Nc1ccc2[nH]cc(C3CCN(CCCCCCCCCCN4CCC(c5c[nH]c6ccc(NC(=O)c7ccc(F)cc7)cc56)CC4)CC3)c2c1)c1ccc(F)cc1`: the pKi in assay [1] was 7.42; in assay [2], 7.89; in assay [3] it was less than 5.00.

As for `CN1CCC(c2c[nH]c3ccc(N)cc23)CC1`, the pKi was 6.45 in assay [1], 7.40 in assay [2] and less than 5.00 in assay [3].

`O=C(Nc1ccc2[nH]cc(C3CCN(CCO)CC3)c2c1)c1ccc(F)cc1`: the values for the pKi in assay [1], in assay [2] and in assay [3] were less than 6.00, less than 6.00 and 8.05, respectively.

On to `O=C(O)CCCCCCCCCN1CCC(c2c[nH]c3ccc(NC(=O)c4ccc(F)cc4)cc23)CC1`, for which the pKi in assay [1], in assay [2] and in assay [3] was less than 6.00 each time.

In the case of `CCCCCCCCN1CCC(c2c[nH]c3ccc(NC(=O)c4ccc(F)cc4)cc23)CC1`, the pKi in assay [1] was less than 6.00; in assay [2], less than 6.00; in assay [3], less than 5.00.

For the molecule `CN(C)CCCN1CCC(c2c[nH]c3ccc(NC(=O)c4ccc(F)cc4)cc23)CC1`, the figures for the negative-log Ki (pKi) in assay [1], in assay [2] and in assay [3] were less than 6.00, less than 6.00 and 6.91, respectively.

For the molecule `CN1CCC(c2c[nH]c3ccc(NC(=O)CCCCCCCCCCCCC(=O)Nc4ccc5[nH]cc(C6CCN(C)CC6)c5c4)cc23)CC1`, the negative logarithm of the Ki (pKi) in assay [1] was 9.30; in assay [2], 8.77; in assay [3], less than 5.00. The results for the Activity in assay [4] and in assay [5] were 24% and 58%, respectively.

Turning to `O=C(Nc1ccc2[nH]cc(C3CCN(CCN4CCCCC4)CC3)c2c1)c1ccc(F)cc1`, the pKi in assay [1], in assay [2] and in assay [3] was less than 6.00 in each case.

As usually defined, the pIC50 is −log10 of the IC50, conventionally taken in molar units. With `NC(=O)c1ccc2[nH]cc(C3=CCC(NCCCCCCCNC4CC=C(c5c[nH]c6ccc(C(N)=O)cc56)CC4)CC3)c2c1` (centres undefined), the negative-log IC50 (pIC50) is 8.74 in assay [6] and 10.30 in assay [7].

Consider `O=C(Nc1ccc2[nH]cc(C3CCN(CCCCCCCCCCCN4CCC(c5c[nH]c6ccc(NC(=O)c7ccc(F)cc7)cc56)CC4)CC3)c2c1)c1ccc(F)cc1`, for which the pKi in assay [1] was 6.90; in assay [2], 7.89; in assay [3] it was less than 5.00.

In the case of `O=C(Nc1ccc2[nH]cc(C3CCN(CCN4CCC(c5c[nH]c6ccc(NC(=O)c7ccc(F)cc7)cc56)CC4)CC3)c2c1)c1ccc(F)cc1`, the pKi in assay [1] is less than 5.00; in assay [2], 6.66; in assay [3], less than 5.00.

`CNS(=O)(=O)Cc1ccc2[nH]cc(CCN(C)C)c2c1` had a negative-log Ki (pKi) in assay [3] of 6.63.

For `O=C(Nc1ccc2[nH]cc(C3CCN(Cc4cccc(CN5CCC(c6c[nH]c7ccc(NC(=O)c8ccc(F)cc8)cc67)CC5)c4)CC3)c2c1)c1ccc(F)cc1`, the negative-log Ki (pKi) in assay [1] was 6.34; in assay [2], 6.82; in assay [3], less than 6.00.

Consider `O=C(Nc1ccc2[nH]cc(C3CCN(CCOCCOCCN4CCC(c5c[nH]c6ccc(NC(=O)c7ccc(F)cc7)cc56)CC4)CC3)c2c1)c1ccc(F)cc1`, for which the negative logarithm of the Ki (pKi) was 7.74 in assay [1], 8.82 in assay [2] and 7.57 in assay [3].

Consider `NC(=O)C(CN1CCC(c2c[nH]c3ccc(NC(=O)c4ccc(F)cc4)cc23)CC1)N1CCC(c2c[nH]c3ccc(NC(=O)c4ccc(F)cc4)cc23)CC1` (centres undefined), for which the pKi in assay [1] is less than 6.00; in assay [2] it was less than 6.00; in assay [3], 7.32.

For `CN1CCC(c2c[nH]c3ccc(NC(=O)CCCCCCCCCC(=O)Nc4ccc5[nH]cc(C6CCN(C)CC6)c5c4)cc23)CC1`, the pKi was 8.89 in assay [1], 9.05 in assay [2] and less than 5.00 in assay [3].

Turning to `O=C(Nc1ccc2[nH]cc(C3CCN(CCCCCCCCCN4CCC(c5c[nH]c6ccc(NC(=O)c7ccc(F)cc7)cc56)CC4)CC3)c2c1)c1ccc(F)cc1`, the negative-log Ki (pKi) in assay [1] was 6.90; in assay [2] it was 9.00; in assay [3], less than 5.00.

For `CN1CCC(c2c[nH]c3ccc(NC(=O)CCCCCCCCCCCC(=O)Nc4ccc5[nH]cc(C6CCN(C)CC6)c5c4)cc23)CC1`, the values for the pKi in assay [1], in assay [2] and in assay [3] were 10.00, 8.85 and less than 5.00, respectively.

Consider `O=C(Nc1ccc2[nH]cc(C3CCN(CCOCCOCCOCCN4CCC(c5c[nH]c6ccc(NC(=O)c7ccc(F)cc7)cc56)CC4)CC3)c2c1)c1ccc(F)cc1`, for which the pKi in assay [1] was 7.49; in assay [2], 8.41; in assay [3], 7.55.

For the molecule `CN1CCC(c2c[nH]c3ccc(NC(=O)CCCCCCCCC(=O)Nc4ccc5[nH]cc(C6CCN(C)CC6)c5c4)cc23)CC1`, the pKi is 9.10 in assay [1], 9.02 in assay [2] and less than 5.00 in assay [3].

In the case of `CN1CCC(c2c[nH]c3ccc(NC(=O)CCCCCCCCCCCCCCC(=O)Nc4ccc5[nH]cc(C6CCN(C)CC6)c5c4)cc23)CC1`, the figures for the pKi in assay [1], in assay [2] and in assay [3] were 9.09, 7.95 and less than 5.00, respectively.

Turning to `O=C(Nc1ccc2[nH]cc(C3CCN(CCCCCCCCCCCCN4CCC(c5c[nH]c6ccc(NC(=O)c7ccc(F)cc7)cc56)CC4)CC3)c2c1)c1ccc(F)cc1`, the pKi in assay [1] is less than 5.00; in assay [2] it was 7.89; in assay [3], less than 5.00.

On to `O=C(Nc1ccc2[nH]cc(C3CCN(CCCCCCN4CCC(c5c[nH]c6ccc(NC(=O)c7ccc(F)cc7)cc56)CC4)CC3)c2c1)c1ccc(F)cc1`, for which the figures for the pKi in assay [1], in assay [2] and in assay [3] were 7.00, 9.22 and less than 5.00, respectively.

As for `CN1CCC(c2c[nH]c3ccc(NC(=O)CC(=O)Nc4ccc5[nH]cc(C6CCN(C)CC6)c5c4)cc23)CC1`, the negative-log Ki (pKi) is 7.80 in assay [1], 8.47 in assay [2] and less than 5.00 in assay [3].

Take `CN1CCC(c2c[nH]c3ccc(NC(=O)CCCCCCC(=O)Nc4ccc5[nH]cc(C6CCN(C)CC6)c5c4)cc23)CC1`: the pKi in assay [1] is 8.89; in assay [2], 9.05; in assay [3] it was less than 5.00.

For `O=C(Nc1ccc2[nH]cc(C3CCN(CC(N4CCC(c5c[nH]c6ccc(NC(=O)c7ccc(F)cc7)cc56)CC4)C(F)(F)F)CC3)c2c1)c1ccc(F)cc1` (centres undefined), the pKi in assay [1] was less than 6.00; in assay [2] it was less than 6.00; in assay [3], 7.62.

As to `O=C(Nc1ccc2[nH]cc(C3CCN(Cc4ccccc4)CC3)c2c1)c1ccc(F)cc1`, the pKi in assay [1] was less than 6.00; in assay [2], less than 6.00; in assay [3], 7.49.

For `NCCc1c[nH]c2ccc(O)cc12` [SEROTONIN], in assay [3], the pKi is 7.46.

Regarding `CN1CCC(c2c[nH]c3ccc(NC(=O)c4ccc(F)cc4)cc23)CC1`, the pKi in assay [3] is 8.52.

For `O=C(Nc1ccc2[nH]cc(C3CCN(C/C=C/CN4CCC(c5c[nH]c6ccc(NC(=O)c7ccc(F)cc7)cc56)CC4)CC3)c2c1)c1ccc(F)cc1`, the pKi in assay [1] was 6.99; in assay [2], 7.62; in assay [3] it was less than 6.00.

Take `CN1CCC(c2c[nH]c3ccc(NC(=O)CCCC(=O)Nc4ccc5[nH]cc(C6CCN(C)CC6)c5c4)cc23)CC1`: the pKi is 9.12 in assay [1], 9.02 in assay [2] and less than 5.00 in assay [3].
